Assay results from ChEMBL document CHEMBL4152367, “Discovery of a Potent Thiazolidine Free Fatty Acid Receptor 2 Agonist with Favorable Pharmacokinetic Properties” (J Med Chem, 2018).
Active and inactive are the calls of the source. No cut-off for these calls is given here.

Legend:
[1] = molecular target: Free fatty acid receptor 1 (Homo sapiens) (UniProt O14842); assay: Agonist activity at human FFA1R expressed in HEK293 cells assessed as induction of calcium flux at 10 uM by fluorimetry; type: functional, cell-based
[2] = molecular target: T1, Peroxisome proliferator-activated receptor alpha (Homo sapiens) (UniProt Q07869); assay: Agonist activity at human PPARalpha expressed in Escherichia coli assessed as induction of calcium flux at 10 uM by fluorimetry
T1 sequence (whole entry): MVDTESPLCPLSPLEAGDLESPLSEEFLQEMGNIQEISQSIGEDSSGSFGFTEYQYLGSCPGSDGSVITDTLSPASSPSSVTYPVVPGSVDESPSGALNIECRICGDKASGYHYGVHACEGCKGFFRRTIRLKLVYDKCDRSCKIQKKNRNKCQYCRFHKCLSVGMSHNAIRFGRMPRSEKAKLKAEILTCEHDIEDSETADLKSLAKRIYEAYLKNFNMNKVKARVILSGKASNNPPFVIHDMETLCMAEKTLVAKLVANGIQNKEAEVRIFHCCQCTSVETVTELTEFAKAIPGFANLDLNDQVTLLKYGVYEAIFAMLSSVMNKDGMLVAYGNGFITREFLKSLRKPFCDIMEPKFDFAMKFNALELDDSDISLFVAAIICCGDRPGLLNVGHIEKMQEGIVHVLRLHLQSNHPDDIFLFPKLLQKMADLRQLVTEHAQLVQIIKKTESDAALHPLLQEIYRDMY

[3] = molecular target: T2, Peroxisome proliferator-activated receptor gamma (Homo sapiens) (UniProt P37231); assay: Agonist activity at human PPARgamma expressed in Escherichia coli assessed as induction of calcium flux at 10 uM by fluorimetry
T2 sequence (whole entry): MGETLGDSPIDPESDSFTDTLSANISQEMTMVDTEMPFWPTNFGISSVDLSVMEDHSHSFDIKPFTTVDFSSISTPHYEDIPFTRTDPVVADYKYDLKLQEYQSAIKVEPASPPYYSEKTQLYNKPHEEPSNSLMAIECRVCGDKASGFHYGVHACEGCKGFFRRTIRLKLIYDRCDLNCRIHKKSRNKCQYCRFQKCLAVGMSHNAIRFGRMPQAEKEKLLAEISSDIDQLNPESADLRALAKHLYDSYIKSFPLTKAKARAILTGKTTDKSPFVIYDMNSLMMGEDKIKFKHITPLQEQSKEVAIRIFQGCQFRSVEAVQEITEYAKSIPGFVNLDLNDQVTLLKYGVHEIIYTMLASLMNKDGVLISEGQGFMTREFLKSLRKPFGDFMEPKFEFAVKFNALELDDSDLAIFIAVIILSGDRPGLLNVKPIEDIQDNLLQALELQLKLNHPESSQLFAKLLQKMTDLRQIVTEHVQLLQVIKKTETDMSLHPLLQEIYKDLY

[4] = molecular target: T2, Peroxisome proliferator-activated receptor gamma (Homo sapiens); assay: Antagonist activity at human PPARgamma expressed in Escherichia coli assessed as inhibition of rosiglitazone-induced calcium flux at 10 uM by fluorimetry
[5] = Chemical stability of the compound in FaSSIF after 2 hrs; type: physicochemical; conditions: read-out: Stability
In short: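 Simulated-fluid stability: 50 µM compound in FaSSIF or FaSSGF (from 10 mM DMSO stock), shaken at 37 °C for 0 and 120 min. Quenched with acetonitrile containing 0.5% HCOOH, centrifuged, supernatant by HPLC. Stability from peak area relative to the 0 min sample; duplicates, mean reported.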

[6] = Total clearance in Balb/c mouse at 5 mg/kg, iv by HPLC-MS/MS analysis; type: ADME, organism-based; conditions: in vivo
In short: (§1)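 Balb/c mice dosed at 5 mg/kg iv or 10 mg/kg po. Plasma concentrations over time used to derive t1/2, AUC0–∞, Vd and total clearance (iv), and tmax, Cmax, AUC0–∞ and oral bioavailability (po).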

[7] = Tmax in Balb/c mouse at 10 mg/kg, po by HPLC-MS/MS analysis; type: ADME, organism-based; conditions: in vivo; in short: as §1
[8] = Cmax in Balb/c mouse at 10 mg/kg, po by HPLC-MS/MS analysis; type: ADME, organism-based; set-up: dose 10 mg/kg, route oral; conditions: in vivo; in short: as §1
[9] = Clearance in Balb/c mouse primary hepatocytes per million cells after 2 hrs by LC-MS/MS analysis; type: ADME, cell-based, Hepatocyte; conditions: read-out: CLH
[10] = Half life in Balb/c mouse at 5 mg/kg, ip by HPLC-MS/MS analysis; type: ADME, organism-based; conditions: in vivo

Sequence of Free fatty acid receptor 1 (Homo sapiens) (O14842 whole entry): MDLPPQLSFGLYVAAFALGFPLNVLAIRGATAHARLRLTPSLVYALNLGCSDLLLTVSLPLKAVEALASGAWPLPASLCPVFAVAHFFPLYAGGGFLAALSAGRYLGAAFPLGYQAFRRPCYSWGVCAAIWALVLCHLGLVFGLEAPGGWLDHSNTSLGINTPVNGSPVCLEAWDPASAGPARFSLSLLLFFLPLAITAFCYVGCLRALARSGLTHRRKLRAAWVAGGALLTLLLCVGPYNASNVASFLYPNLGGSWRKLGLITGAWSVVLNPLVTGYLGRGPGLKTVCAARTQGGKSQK

With Cc1noc(C)c1-c1ccc(C(=O)N2[C@@H](c3ccccc3Cl)SC[C@H]2C(=O)O)cc1 the Activity [1] was “inactive”, the Activity [2] was “inactive” and the Activity [3] was “inactive”. For the same compound, the inhibition [4] was “inactive”, the remaining at 2 h [5] was 95% and the clearance [6] was 20.3 mL/min/kg. For the same compound, the Tmax [7] was 15 min, the Cmax [8] was 2880 ng/mL and the hepatocyte CLint [9] was less than 8 µL/min/1e6 cells. The half-life [10] was 82 min.
